This is an account of results in publication PMC12506886 (RSC Advances, 2025).

As usually defined, the IC50 is the concentration that inhibits the measured activity by half.

Like-named read-outs stand apart in the source and are kept apart here. Some results are limits rather than exact numbers.

In test [1] the test system is A549 (human lung cancer) cells. The experiment in a line: MTT antiproliferative assay, A549 cells. Format: cell-based. Particulars: read-out: IC50 A549. Put shortly: (§1)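 Cancer cells were grown in RPMI 1640 with 10% FBS and 1% penicillin–streptomycin at 37 °C in humidified CO2. They were harvested with trypsin/EDTA and seeded at 8 × 10^3 cells per well. Cells were exposed to a concentration series in triplicate, with untreated wells as controls, for 72 h. MTT was then added for 4 h at 37 °C and formazan dissolved in DMSO (10 min, 37 °C, dark). Absorbance was read at 490 nm. IC50 is mean ± SD of 3–4 independent experiments.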
A general note: Formazan colour is commonly taken as a measure of viable cells.

Test [2] concerns SW480 (human colon cancer) cells. The experiment in a line: MTT antiproliferative assay, SW480 cells. Format: cell-based. The following applies: read-out: IC50 SW480. Put shortly:
as §1

The subject of test [3] is MRC-5 (human fetal lung fibroblast cells). The experiment in a line: MTT cytotoxicity assay, MRC-5 normal cells. The format is cell-based. Particulars: MRC5, 72 h, read-out: IC50 MRC-5. In short, it runs like this: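 Human fetal lung fibroblasts were harvested with trypsin/EDTA and seeded at 8 × 10^3 cells per well. They were treated in triplicate with a concentration series for 72 h, with untreated wells as controls. MTT was added for 4 h at 37 °C and formazan dissolved in DMSO. Absorbance was read at 490 nm. IC50 is mean ± SD of three independent replicates.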

Test [4] deals with A549 cells. In words: Annexin V-FITC/PI apoptosis assay by flow cytometry. Format: cell-based, human. Particulars: A549, 16.1 μM. Put shortly: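 A549 cells (1 × 10^5) were pre-cultured for 16 h, then exposed to 16.1 μM test compound for 24 h and 48 h. Cells were washed with PBS and 1× binding buffer, then stained with Annexin V-FITC for 15 min. After a further wash, PI was added in binding buffer and apoptosis rates were read by flow cytometry. Values are mean ± SD of three independent experiments, compared with untreated controls by one-way ANOVA and Tukey's test.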
For orientation: Flow cytometry measures light scatter and fluorescence of single cells or particles in a stream.

Test [5] deals with A549 cells. The experiment in a line: Cell cycle analysis by PI staining and flow cytometry. Format: cell-based, human. Particulars: A549, 16.1 μM. Put shortly:
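A549 cells (5 × 10^4) were pre-cultured for 16 h in high-glucose DMEM, then treated with 16.1 μM test compound for 24 h and 48 h. Cells were harvested with 0.25% trypsin, washed in PBS, and stained with propidium iodide plus 1 U RNase A. DNA content was measured by flow cytometry. Values are mean ± SD of three independent experiments, compared with control by one-way ANOVA and Tukey's test.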

Test [6] has as its system A549 cells. Particulars: read-out: IC50 (A549); cited from earlier work.
Setting [7] is: MTT, 72 h, mean ± SD of 3–4 independent replicates.

As for `N.N.[Cl][Pt][Cl]` [Cisplatin, reference compound], the half-inhibitory concentration (IC50) in test [1] (setting [7]) came out at 7.4 ± 1.6 µM.
For the compound `COc1cc(-c2nc3ccccc3n2Cc2cn(CC(=O)Nc3ccc(C)cc3)nn2)cc(OC)c1OC` [Compound 9a, N-(p-Tolyl)-2-(4-((2-(3,4,5-trimethoxyphenyl)-1H-benzo[d]imidazol-1-yl)methyl)-1H-1,2,3-triazol-1-yl)acetamide], the IC50 was 67.4 ± 3.4 µM in test [1] (Homo sapiens, A549, 72 h) and 77.2 ± 3.2 µM in test [2] (Homo sapiens, SW480, 72 h).
Taken in the same sequence, the figures for `COc1cc(-c2nc3ccccc3n2Cc2cn(CC(=O)Nc3ccccc3)nn2)cc(OC)c1OC` [Compound 9b, N-Phenyl-2-(4-((2-(3,4,5-trimethoxyphenyl)-1H-benzo[d]imidazol-1-yl)methyl)-1H-1,2,3-triazol-1-yl)acetamide] were 114 ± 5 µM and 158 ± 7.8 µM.
In the case of `COc1cc(-c2nc3ccccc3n2Cc2cn(CC(=O)Nc3ccc(Br)cc3)nn2)cc(OC)c1OC` [Compound 9d, N-(4-Bromophenyl)-2-(4-((2-(3,4,5-trimethoxyphenyl)-1H-benzo[d]imidazol-1-yl)methyl)-1H-1,2,3-triazol-1-yl)acetamide], the IC50 in test [1] (Homo sapiens, A549, 72 h) is greater than 200 µM; in test [2] (Homo sapiens, SW480, 72 h), greater than 200 µM.
As to `COc1cc(-c2nc3ccccc3n2Cc2cn(CC(=O)Nc3ccccc3Cl)nn2)cc(OC)c1OC` [Compound 9e, N-(2-Chlorophenyl)-2-(4-((2-(3,4,5-trimethoxyphenyl)-1H-benzo[d]imidazol-1-yl)methyl)-1H-1,2,3-triazol-1-yl)acetamide], the IC50 in test [3] turned out to be 105 ± 7.1 µM; in test [1] (Homo sapiens, A549, 72 h), 22.2 ± 4 µM; in test [2] (Homo sapiens, SW480, 72 h), 30.4 ± 3.6 µM.
On to `COc1ccc(NC(=O)Cn2cc(Cn3c(-c4cc(OC)c(OC)c(OC)c4)nc4ccccc43)nn2)c(OC)c1` [Compound 9f, N-(2,4-Dimethoxyphenyl)-2-(4-((2-(3,4,5-trimethoxyphenyl)-1H-benzo[d]imidazol-1-yl)methyl)-1H-1,2,3-triazol-1-yl)acetamide], for which the “rate of early apoptosis (Q3)” value in test [4] (24 h) stood at 3.79%; in test [4] (48 h), 12.2%. The “rate of late apoptosis (Q2)” value in test [4] (24 h) came to 1.63%; in test [4] (48 h), 4.01%. Also, the IC50 in test [3] came to 121 ± 6.7 µM; in test [1] (Homo sapiens, A549, 72 h) it was 16.1 ± 1.1 µM; in test [2] (Homo sapiens, SW480, 72 h), 19.7 ± 2.7 µM. Besides, the “changes in the number of cells in the cell cycle phases compared to control” value in test [5] (24 h) is on record as “not significant”. Besides, in test [5] (48 h, non-significant decrease), the “number of cells in the G2/M phase” value is 12.05%. The “number of cells in the S phase” value in test [5] (48 h, p < 0.001 vs control) amounted to 33.04%. Moreover, the “number of cells in the G0/G1 phase” value in test [5] (48 h, p < 0.01 vs control) amounted to 54.91%.
Consider `COc1cc(-c2nc3ccccc3n2Cc2cn(CC(=O)Nc3ccc(Cl)cc3Cl)nn2)cc(OC)c1OC` [Compound 9g, N-(2,4-Dichlorophenyl)-2-(4-((2-(3,4,5-trimethoxyphenyl)-1H-benzo[d]imidazol-1-yl)methyl)-1H-1,2,3-triazol-1-yl)acetamide], for which the IC50 was 31.5 ± 4.2 µM in test [1] (Homo sapiens, A549, 72 h) and 64.5 ± 3.3 µM in test [2] (Homo sapiens, SW480, 72 h).
`COc1cc(-c2nc3ccccc3n2Cc2cn(CC(=O)Nc3ccccc3[N+](=O)[O-])nn2)cc(OC)c1OC` [Compound 9h, N-(2-Nitrophenyl)-2-(4-((2-(3,4,5-trimethoxyphenyl)-1H-benzo[d]imidazol-1-yl)methyl)-1H-1,2,3-triazol-1-yl)acetamide]: the IC50 in test [1] (Homo sapiens, A549, 72 h) is 32.5 ± 4.2 µM; in test [2] (Homo sapiens, SW480, 72 h) it was 43.8 ± 2.5 µM.
Taken in the same sequence, the figures for `COc1cc(-c2nc3ccccc3n2Cc2cn(CC(=O)Nc3ccc(C)cc3C)nn2)cc(OC)c1OC` [Compound 9i, N-(2,4-Dimethylphenyl)-2-(4-((2-(3,4,5-trimethoxyphenyl)-1H-benzo[d]imidazol-1-yl)methyl)-1H-1,2,3-triazol-1-yl)acetamide] were 29.3 ± 6.6 µM and 51.5 ± 4.6 µM.
Taken in the same sequence, the figures for `COc1ccc(NC(=O)Cn2cc(Cn3c(-c4cc(OC)c(OC)c(OC)c4)nc4ccccc43)nn2)cc1` [Compound 9j, N-(4-Methoxyphenyl)-2-(4-((2-(3,4,5-trimethoxyphenyl)-1H-benzo[d]imidazol-1-yl)methyl)-1H-1,2,3-triazol-1-yl)acetamide] were 57.6 ± 5.7 µM and 68.1 ± 2.2 µM.
Consider `COc1cc(-c2nc3ccccc3n2Cc2cn(CC(=O)Nc3cccc(C)c3C)nn2)cc(OC)c1OC` [Compound 9k, N-(2,3-Dimethylphenyl)-2-(4-((2-(3,4,5-trimethoxyphenyl)-1H-benzo[d]imidazol-1-yl)methyl)-1H-1,2,3-triazol-1-yl)acetamide], for which the IC50 in test [1] (Homo sapiens, A549, 72 h) stood at 37.9 ± 0.14 µM; in test [2] (Homo sapiens, SW480, 72 h) it was 53.5 ± 6.4 µM.
Turning to `CCc1ccc(NC(=O)Cn2cc(Cn3c(-c4cc(OC)c(OC)c(OC)c4)nc4ccccc43)nn2)cc1` [Compound 9l, N-(4-Ethylphenyl)-2-(4-((2-(3,4,5-trimethoxyphenyl)-1H-benzo[d]imidazol-1-yl)methyl)-1H-1,2,3-triazol-1-yl)acetamide], the IC50 in test [1] (Homo sapiens, A549, 72 h) came out at 50.3 ± 6.7 µM; in test [2] (Homo sapiens, SW480, 72 h), 65.3 ± 1 µM.
Regarding `COc1cc(-c2nc3ccccc3n2Cc2cn(CC(=O)NCc3ccccc3)nn2)cc(OC)c1OC` [Compound 9m, N-Benzyl-2-(4-((2-(3,4,5-trimethoxyphenyl)-1H-benzo[d]imidazol-1-yl)methyl)-1H-1,2,3-triazol-1-yl)acetamide], the IC50 came to 47.9 ± 2.7 µM in test [1] (Homo sapiens, A549, 72 h) and 72.3 ± 5.3 µM in test [2] (Homo sapiens, SW480, 72 h).
Turning to `COc1cc(-c2nc3ccccc3n2Cc2cn(CC(=O)Nc3cccc(Cl)c3)nn2)cc(OC)c1OC` [Compound 9n, N-(3-Chlorophenyl)-2-(4-((2-(3,4,5-trimethoxyphenyl)-1H-benzo[d]imidazol-1-yl)methyl)-1H-1,2,3-triazol-1-yl)acetamide], the IC50 in test [3] was 124.2 ± 0.4 µM; in test [1] (Homo sapiens, A549, 72 h) it was 20.3 ± 2 µM; in test [2] (Homo sapiens, SW480, 72 h), 34.3 ± 3.1 µM.
Consider `COc1cc(-c2nc3ccccc3n2Cc2cn(CC(=O)Nc3ccccc3F)nn2)cc(OC)c1OC` [Compound 9o, N-(2-Fluorophenyl)-2-(4-((2-(3,4,5-trimethoxyphenyl)-1H-benzo[d]imidazol-1-yl)methyl)-1H-1,2,3-triazol-1-yl)acetamide], for which the concentration for half-maximal inhibition (IC50) in test [1] (Homo sapiens, A549, 72 h) was determined as 48.9 ± 2.2 µM; in test [2] (Homo sapiens, SW480, 72 h), 62.4 ± 3.7 µM.
Take `COc1cc(-c2nc3ccc(C)cc3[nH]2)cc(OC)c1OC` [Compound I, 6-methyl-2-(3,4,5-trimethoxyphenyl)-1H-benzo[d]imidazole]: the IC50 in test [6] is 39.4 µM.
With `COc1cccc2c1C(=O)c1c(O)c3c(c(O)c1C2=O)C[C@@](O)(C(=O)CO)C[C@@H]3O[C@H]1C[C@H](N)[C@H](O)[C@H](C)O1` [Doxorubicin, reference compound], the IC50 in test [3] amounted to 0.39 ± 0.06 µM; in test [1] (Homo sapiens, A549, 72 h), 0.46 ± 0.02 µM; in test [2] (Homo sapiens, SW480, 72 h) it was 0.59 ± 0.07 µM.
“N-(2-Nitrophenyl)-2-(4-((2-(3,4,5-trimethoxyphenyl)-1H-benzo[d]imidazol-1-yl)methyl)-1H-1,2,3-triazol-1-yl)acetamide [Compound 9c]”: the IC50 in test [1] (setting [7]) is 23.5 ± 3.6 µM; in test [2] (setting [7]), 22.5 ± 3.9 µM.
